High-throughput results deposited in PubChem by Broad Institute.
IDH1 mut inh: inhibitors of IDH1 R132H reductase, primary screen, biochemical, plate reader, single point; AID 624101, 2012; Isocitrate dehydrogenase [NADP] cytoplasmic (Homo sapiens), O75874; actives 0.18% (n = 70,000); inhibition, % at 10 µM; diaphorase/resazurin fluorescence, 60 min; in the data active = inhibition above about 34%; inconclusive = no clear call, values can overlap the other calls; inactive = below about 11%;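 also: 0% = DMSO and 100% = no enzyme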
Pf Dd2 inh: P. falciparum Dd2 growth inhibitors, primary screen, SYBR Green fluorescence, single dose replicates; actives 2.3% (n = 94,000); activity change, % at 10 µM; 72 h; stronger effect = lower value; in the data active = activity change below about -80%; inconclusive = no clear call, values can overlap the other calls
T cruzi growth-1: T. cruzi intracellular proliferation inhibitors, primary screen, cell-based, beta-gal Tulahuen parasites, NIH3T3 host, luminescence | AID 624255, 2012 | T. cruzi beta-gal in NIH3T3, GalScreen luminescence, 90 h | inhibition, % at 8.34 µM | actives 5.9% (n = 77,000);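 active = mean inhibition above about 93%, with at least 55% of replicates each passing it, limit read from the data, passing the limit was not always enough; inconclusive = only one of those two conditions holds; inactive = neither condition holds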
KDM4C inh: inhibitors of GASC-1 (KDM4C) histone demethylase, primary screen, biochemical, single concentration HTS; AID 720574, 2013; inhibition, % at 12.5 µM; GST-KDM4C 2-372, H3K9me3 peptide, LANCE TR-FRET; actives 0.15% (n = 96,000);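 active = mean replicate inhibition above about 25%, with at least 55% of replicates also reaching it, limit read from the data, passing the limit was not always enough; inconclusive = only one of those two conditions met; inactive = neither condition met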
Target sequence (Q9H3R0 2-372 limits assumed): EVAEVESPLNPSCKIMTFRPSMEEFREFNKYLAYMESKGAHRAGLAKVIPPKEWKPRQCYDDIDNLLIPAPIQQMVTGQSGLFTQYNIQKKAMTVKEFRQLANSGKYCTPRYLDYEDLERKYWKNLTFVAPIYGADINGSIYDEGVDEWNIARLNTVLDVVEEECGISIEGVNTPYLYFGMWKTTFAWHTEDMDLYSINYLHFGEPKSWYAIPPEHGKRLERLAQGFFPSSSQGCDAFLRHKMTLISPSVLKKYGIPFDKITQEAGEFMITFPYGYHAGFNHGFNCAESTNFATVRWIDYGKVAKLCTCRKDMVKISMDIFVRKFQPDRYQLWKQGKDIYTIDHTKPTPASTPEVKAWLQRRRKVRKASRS
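Compound: one test concentration per compound; Material: GST-GASC-1 enzyme fragment 2-372; Amount: GASC-1 enzyme at 10 nM final in reaction; Also added: H3K9me3 peptide substrate, Fe(II), 2-oxoglutarate; Technique: LANCE TR-FRET; Times: 30 min demethylation and 1 h detection at room temperature.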
T cruzi growth-2: T. cruzi intracellular proliferation inhibitors, confirmation, cell-based, NIH3T3 host, beta-gal parasite, luminescence, cherry-pick; T. cruzi beta-gal in NIH3T3, GalScreen luminescence, 90 h; actives 72% (n = 5,600); shares compounds with T cruzi growth-1; AID 651739, 2012; inhibition, % at 8.35 µM;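 active = mean replicate inhibition above about 95% and at least 55% of replicates individually reaching it, limit read from the data; inconclusive = only one of the two criteria is met; inactive = neither criterion is met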
T cruzi growth-3: inhibitors of intracellular T. cruzi replication, confirmation, NIH3T3 host cells, beta-gal parasites, cherry-pick, set 2 | shares compounds with T cruzi growth-1 | T. cruzi beta-gal in NIH3T3, GalScreen luminescence, 90 h | inhibition, % at 2.09 µM | actives 21% (n = 5,600) | AID 651740, 2012;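 active = mean inhibition above about 95%, with at least 55% of replicates also reaching it, limit read from the data; inconclusive = meets just one of the two conditions; inactive = meets neither condition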;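 also: plate controls were neutral control median for no effect and positive control median for full effect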
NIH3T3 tox: cytotoxicity in mouse NIH/3T3 fibroblasts, confirmation, cytotoxicity control for T. cruzi proliferation inhibitor project, cell-based, cherry-pick, single point; shares compounds with T cruzi growth-1; NIH/3T3 viability, CellTiter-Glo ATP luminescence, 90 h; cytotoxicity (signal decrease), % at 8.35 µM; actives 14% (n = 5,600);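 active = mean signal decrease across replicates above about 35% based on untreated-well scatter, with enough replicates individually passing, limit read from the data; inconclusive = no rule stated though some were filed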;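 also: 0% = median of neutral control wells and 100% = median of positive control wells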
3T3 cytotox 2: NIH/3T3 fibroblast cytotoxicity, confirmation, cytotoxicity control, cell-based, cherry-pick, single point, set 2. inhibition, % at 24.9 µM. shares compounds with T cruzi growth-1. NIH/3T3 viability, CellTiter-Glo ATP luminescence, 90 h. actives 56% (n = 5,600);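 active = mean loss of cell viability signal at or above a set limit, and enough replicates individually reaching it; inconclusive = meets only the mean limit or only the replicate share; inactive = meets neither condition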;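 also: 0% = median of neutral control wells and 100% = median of positive control wells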
Numbers without * were called inactive. Shown are actives, neighbours in structure and some others; about 5.9% of the full set was active somewhere.

`CC(C)CC#Cc1ccc2c(c1)O[C@@H](CN(C)C(=O)C1CCCCC1)[C@@H](C)CN([C@H](C)CO)S2(=O)=O` gave Pf Dd2 inh -44, T cruzi growth-1 115*, KDM4C inh -1, T cruzi growth-2 96*, T cruzi growth-3 116*, NIH3T3 tox 2 and 3T3 cytotox 2 105*.
C[C@@H]1CN([C@@H](C)CO)S(=O)(=O)c2ccc(-c3ccccc3)cc2O[C@@H]1CN(C)C(=O)Nc1ccccc1F was read as Pf Dd2 inh -28, T cruzi growth-1 -78 and KDM4C inh 3.
Cc1ccccc1NC(=O)CSc1nc2cc3ccccc3cc2[nH]1 was read as IDH1 mut inh 0.
For C[C@H]1CCCCO[C@@H](CN(C)C(=O)Nc2ccccc2)[C@@H](C)CN([C@@H](C)CO)C(=O)c2cc(NC(=O)Nc3ccc(C(F)(F)F)cc3)ccc2O1 the results were IDH1 mut inh 2, Pf Dd2 inh -15 and KDM4C inh 0.
C[C@H](CO)N1C[C@H](C)[C@@H](CN(C)S(=O)(=O)c2cn(C)cn2)Oc2cc(C#Cc3ccccc3)ccc2S1(=O)=O was read as IDH1 mut inh 0, Pf Dd2 inh -65, T cruzi growth-1 105*, KDM4C inh -9, T cruzi growth-2 106*, T cruzi growth-3 87, NIH3T3 tox 23 and 3T3 cytotox 2 50*.
C[C@H]1CN([C@@H](C)CO)S(=O)(=O)c2ccc(-c3ccc(C#N)cc3)cc2O[C@H]1CN(C)C(=O)Nc1cc(F)ccc1F was read as IDH1 mut inh 6, Pf Dd2 inh -74, T cruzi growth-1 122*, KDM4C inh 0, T cruzi growth-2 102*, T cruzi growth-3 67, NIH3T3 tox 30 and 3T3 cytotox 2 84*.
Screening CO[C@H](CN(C)S(=O)(=O)c1cccc(Cl)c1)[C@H](C)CN([C@@H](C)CO)S(=O)(=O)c1cccc(Cl)c1 returned IDH1 mut inh -1, Pf Dd2 inh -52, T cruzi growth-1 99*, KDM4C inh -1, T cruzi growth-2 110*, T cruzi growth-3 24, NIH3T3 tox 49* and 3T3 cytotox 2 58*.
For Cc1ccc(-c2cnc3c(c2)C(=O)N([C@@H](C)CO)C[C@H](C)[C@@H](CN(C)CC2CCCC2)O3)cc1 the results were IDH1 mut inh -1, Pf Dd2 inh -69, T cruzi growth-1 103*, KDM4C inh -2, T cruzi growth-2 108*, T cruzi growth-3 43, NIH3T3 tox inconclusive and 3T3 cytotox 2 105*.
Screening C[C@H]1CN([C@@H](C)CO)S(=O)(=O)c2ccc(C3=CCCCC3)cc2O[C@@H]1CN(C)C(=O)C1CCCCC1 returned Pf Dd2 inh -36, T cruzi growth-1 121*, KDM4C inh 1, T cruzi growth-2 103*, T cruzi growth-3 99*, NIH3T3 tox -12 and 3T3 cytotox 2 105*.
COc1ccc(CN(C)C[C@H]2OCCCC[C@@H](C)Oc3ccc(NC(=O)Nc4ccc(C(F)(F)F)cc4)cc3C(=O)N([C@H](C)CO)C[C@@H]2C)cc1 was read as Pf Dd2 inh -66 and T cruzi growth-1 75.
For O=C(C[C@H]1CC[C@@H]2[C@H](COC[C@H](O)CN2C(=O)Nc2ccc(Cl)c(Cl)c2)O1)NCc1ccc(F)cc1 the results were Pf Dd2 inh 2, T cruzi growth-1 39 and KDM4C inh 3.
C[C@@H]1CN([C@@H](C)CO)S(=O)(=O)c2ccc(C3=CCCCC3)cc2O[C@@H]1CN(C)C(=O)c1ccc(F)cc1 was read as IDH1 mut inh -3, Pf Dd2 inh 0, T cruzi growth-1 114*, KDM4C inh -1, T cruzi growth-2 107*, T cruzi growth-3 94, NIH3T3 tox 23 and 3T3 cytotox 2 98*.
Cc1noc(C)c1S(=O)(=O)Nc1ccc2c(c1)CC(=O)N([C@H](C)CO)C[C@H](C)[C@@H](CN(C)Cc1ccc(Cl)c(Cl)c1)O2 was read as IDH1 mut inh 0, Pf Dd2 inh -13, T cruzi growth-1 100*, KDM4C inh 6, T cruzi growth-2 106*, T cruzi growth-3 71, NIH3T3 tox -3 and 3T3 cytotox 2 104*.
For C[C@@H]1CCCCO[C@@H](CN(C)C(=O)C2CCCCC2)[C@H](C)CN([C@H](C)CO)C(=O)c2cc(N(C)C)ccc2O1 the results were IDH1 mut inh -1, Pf Dd2 inh 8, T cruzi growth-1 inconclusive, KDM4C inh 6, T cruzi growth-2 3, T cruzi growth-3 -6, NIH3T3 tox -9 and 3T3 cytotox 2 -4.
`Cc1nn(C(C)C(=O)Nc2ccc(F)c(Cl)c2)c(C)c1[N+](=O)[O-]` (stereo not drawn) gave IDH1 mut inh 1.
`C[C@@H]1CCCCO[C@H](CN(C)C(=O)c2ccncc2)[C@@H](C)CN([C@@H](C)CO)C(=O)c2cc(NC(=O)c3ccncc3)ccc2O1` gave IDH1 mut inh 1, Pf Dd2 inh 0, T cruzi growth-1 101*, KDM4C inh 1, T cruzi growth-2 -14, T cruzi growth-3 -24, NIH3T3 tox 12 and 3T3 cytotox 2 8.
For C[C@H](CO)N1C[C@H](C)[C@@H](CN(C)Cc2ccc(C(=O)Nc3ccccc3N)cc2)Oc2c(NC(=O)c3nc4ccccc4s3)cccc2C1=O the results were Pf Dd2 inh -89*, T cruzi growth-1 106*, KDM4C inh -2, T cruzi growth-2 108*, T cruzi growth-3 85, NIH3T3 tox -31 and 3T3 cytotox 2 11.
For COc1ccc(S(=O)(=O)N(C)C[C@H]2OCCCC[C@@H](C)Oc3ccc(NS(=O)(=O)c4ccc(F)cc4)cc3C(=O)N([C@@H](C)CO)C[C@H]2C)cc1 the results were IDH1 mut inh 3, Pf Dd2 inh -51, T cruzi growth-1 100*, KDM4C inh 1, T cruzi growth-2 99*, T cruzi growth-3 75, NIH3T3 tox -16 and 3T3 cytotox 2 -15.
For C[C@H]1CCCCO[C@H](CN(C)Cc2ccc(C(F)(F)F)cc2)[C@@H](C)CN([C@@H](C)CO)C(=O)c2cc(NC(=O)c3ccccc3)ccc2O1 the results were IDH1 mut inh 1, Pf Dd2 inh -42, T cruzi growth-1 74 and KDM4C inh 1.
`C[C@@H]1CN([C@@H](C)CO)C(=O)Cc2cc(NS(=O)(=O)c3ccc(F)cc3)ccc2O[C@@H]1CN(C)Cc1ccccc1` gave Pf Dd2 inh -20, T cruzi growth-1 94 and KDM4C inh 1.
`C[C@@H]1CN([C@H](C)CO)C(=O)Cc2cc(NC(=O)Nc3cccc4ccccc34)ccc2O[C@H]1CN(C)Cc1ccc(Oc2ccccc2)cc1` gave IDH1 mut inh 0, Pf Dd2 inh 16, T cruzi growth-1 96*, KDM4C inh -2, T cruzi growth-2 107*, T cruzi growth-3 80, NIH3T3 tox 9 and 3T3 cytotox 2 12.
